Laboratory results published in ChEMBL document CHEMBL1138317, “Antibacterial oxazolidinones possessing a novel C-5 side chain. (5R)-trans-3-[3-Fluoro-4- (1-oxotetrahydrothiopyran-4-yl)phenyl]-2- oxooxazolidine-5-carboxylic acid amide (PF-00422602), a new lead compound” (J Med Chem, 2007).
≈ marks a conversion by molar mass, not a printed value.

Legend:
Moraxella catarrhalis = test: Antibacterial activity against Moraxella catarrhalis by microbroth technology; assay type: functional
Procedure, shortened: (§1)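 MIC determined by broth microdilution, reported in µg/mL.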

[1] = target: T1, Amine oxidase [flavin-containing] A (Homo sapiens, UniProt P21397); test: Inhibition of human recombinant MAOA
T1 sequence (P21397 whole entry): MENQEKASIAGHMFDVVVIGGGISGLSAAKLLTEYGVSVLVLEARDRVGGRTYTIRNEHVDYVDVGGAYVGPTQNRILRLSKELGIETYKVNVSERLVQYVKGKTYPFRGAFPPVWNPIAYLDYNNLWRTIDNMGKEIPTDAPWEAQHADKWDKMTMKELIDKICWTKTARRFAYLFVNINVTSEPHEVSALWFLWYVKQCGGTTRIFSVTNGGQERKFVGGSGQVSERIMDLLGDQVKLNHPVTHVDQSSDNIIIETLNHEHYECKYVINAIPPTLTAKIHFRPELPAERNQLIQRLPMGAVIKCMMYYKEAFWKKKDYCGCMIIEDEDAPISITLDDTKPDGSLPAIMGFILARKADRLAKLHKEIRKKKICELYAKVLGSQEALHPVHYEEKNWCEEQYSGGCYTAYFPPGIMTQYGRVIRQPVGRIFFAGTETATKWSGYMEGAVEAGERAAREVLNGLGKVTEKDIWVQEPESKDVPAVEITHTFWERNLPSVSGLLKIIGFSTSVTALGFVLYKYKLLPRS

Staphylococcus aureus [2] = test: Antibacterial activity against Staphylococcus aureus UC76 in po dosed CD1 mouse systemic infection model assessed as mortality after 7 days; assay type: functional
Staphylococcus aureus [3] = test: Antibacterial activity against levofloxacin-oxacillin-resistant Staphylococcus aureus UC76 SA1 by micro-broth technology; assay type: functional
Procedure, shortened: (§2)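 Drug-resistant panel strains (levofloxacin/oxacillin-resistant S. aureus, levofloxacin/penicillin-resistant S. pneumoniae, vancomycin-resistant E. faecalis and E. faecium). Broth microdilution MIC in µg/mL; value reported as MIC90 across the strains of each resistant group.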

Escherichia coli = test: Inhibition of protein synthesis in Escherichia coli by cell-free transcription-translation assay; assay type: functional
Procedure, shortened: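 E. coli cell-free coupled transcription/translation run in microtiter format with a luciferase reporter; luminescence was the read-out for protein synthesis.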

Streptococcus pneumoniae = test: Antibacterial activity against levofloxacin-penicillin-resistant Streptococcus pneumoniae SV1 SP3 by microbroth technology; assay type: functional; procedure, shortened: as §2
Enterococcus faecium = test: Antibacterial activity against vancomycin-resistant Enterococcus faecium by micro-broth technology; assay type: functional; procedure, shortened: as §2
Enterococcus faecalis = test: Antibacterial activity against vancomycin-resistant Enterococcus faecalis MGH2 EF1 by microbroth technology; assay type: functional; procedure, shortened: as §2
Haemophilus influenzae = test: Antibacterial activity against Haemophilus influenzae by micro-broth technology; assay type: functional; procedure, shortened: as §1

| SMILES | MIC (Moraxella catarrhalis) [µg/mL] | IC50 [1] [µM] | PD50 (Staphylococcus aureus [2]) [mg/kg] | MIC (Staphylococcus aureus [3]) [µg/mL] | IC50 (Escherichia coli) [µM] | MIC (Streptococcus pneumoniae) [µg/mL] | MIC (Enterococcus faecium) [µg/mL] | MIC (Enterococcus faecalis) [µg/mL] | MIC (Haemophilus influenzae) [µg/mL] |
| --- | --- | --- | --- | --- | --- | --- | --- | --- | --- |
| NC(=O)[C@H]1CN(c2cc(F)c(C3CCS(=O)(=O)CC3)c(F)c2)C(=O)O1 | > 8 | 293 | 15 | 4 (≈ 10.7 µM) | 6.28 | 4 (≈ 10.7 µM) | 8 (≈ 21.4 µM) | 4 (≈ 10.7 µM) | > 8 |
| NC(=O)[C@H]1CN(c2ccc(N3CCOCC3)c(F)c2)C(=O)O1 | > 8 | 146 | 8.22 | 4 (≈ 12.9 µM) | 23 | 4 (≈ 12.9 µM) | 32 (≈ 103 µM) | 32 (≈ 103 µM) | > 8 |
